# According to paper PMC4065498 (Chemical research in toxicology, 2010):
# “And” between values parts separate entries of the source, which are not always exact repeats. Equal entries are not always repeated. “Also recorded” adds a separate entry of the source.
# T1: recombinant human CES1 (Homo sapiens, UniProt P23141)
# T1 sequence (P23141 18-567): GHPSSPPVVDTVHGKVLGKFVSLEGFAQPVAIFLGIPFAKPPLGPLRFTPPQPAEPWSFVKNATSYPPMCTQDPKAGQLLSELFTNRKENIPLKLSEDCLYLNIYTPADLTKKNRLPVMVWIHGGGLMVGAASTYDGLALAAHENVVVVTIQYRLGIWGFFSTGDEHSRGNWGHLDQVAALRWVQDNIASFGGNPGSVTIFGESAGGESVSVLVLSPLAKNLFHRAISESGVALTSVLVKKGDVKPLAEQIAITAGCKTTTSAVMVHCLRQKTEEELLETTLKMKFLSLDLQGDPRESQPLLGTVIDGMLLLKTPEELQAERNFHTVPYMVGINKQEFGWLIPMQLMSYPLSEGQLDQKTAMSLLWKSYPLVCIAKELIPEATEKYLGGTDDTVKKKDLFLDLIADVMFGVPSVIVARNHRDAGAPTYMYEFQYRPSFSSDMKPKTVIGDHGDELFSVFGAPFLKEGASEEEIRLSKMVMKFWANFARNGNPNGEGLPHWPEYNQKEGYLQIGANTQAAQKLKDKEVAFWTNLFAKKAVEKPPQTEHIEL
# T2: recombinant human CES2 (Homo sapiens, UniProt O00748)
# T2 sequence (O00748 27-559): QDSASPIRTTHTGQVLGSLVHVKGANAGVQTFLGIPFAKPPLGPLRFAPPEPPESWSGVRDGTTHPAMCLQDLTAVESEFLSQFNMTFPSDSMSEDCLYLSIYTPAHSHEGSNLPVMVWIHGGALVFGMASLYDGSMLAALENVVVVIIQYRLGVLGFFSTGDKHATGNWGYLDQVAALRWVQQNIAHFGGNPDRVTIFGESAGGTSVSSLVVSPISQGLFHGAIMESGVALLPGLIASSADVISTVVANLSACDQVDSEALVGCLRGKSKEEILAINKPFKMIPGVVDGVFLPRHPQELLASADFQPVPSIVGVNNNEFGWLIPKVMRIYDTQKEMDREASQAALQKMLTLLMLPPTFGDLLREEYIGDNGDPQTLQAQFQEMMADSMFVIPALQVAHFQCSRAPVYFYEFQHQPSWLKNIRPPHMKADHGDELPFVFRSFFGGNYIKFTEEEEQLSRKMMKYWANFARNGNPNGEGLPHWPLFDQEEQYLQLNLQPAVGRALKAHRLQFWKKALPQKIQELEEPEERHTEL
# T3: recombinant human MAGL (Homo sapiens, UniProt Q99685)
# T3 sequence (Q99685 1-303): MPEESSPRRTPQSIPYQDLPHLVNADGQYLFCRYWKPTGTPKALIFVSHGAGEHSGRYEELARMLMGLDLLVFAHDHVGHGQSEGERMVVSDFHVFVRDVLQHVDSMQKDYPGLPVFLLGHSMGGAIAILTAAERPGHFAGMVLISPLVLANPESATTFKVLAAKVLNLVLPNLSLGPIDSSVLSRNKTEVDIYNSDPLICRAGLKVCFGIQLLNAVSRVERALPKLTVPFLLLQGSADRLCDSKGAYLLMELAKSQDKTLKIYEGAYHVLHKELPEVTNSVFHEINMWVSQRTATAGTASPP
# T4: native CES1 in THP1 lysates (Homo sapiens, UniProt P23141)
# T4 sequence (P23141 18-567): T1 sequence (P23141 18-567)
# B1: recombinant human CES2 (Homo sapiens) (protein)
# chain: T2 sequence (O00748 27-559)
# B2: recombinant human CES1 (Homo sapiens) (protein)
# chain: T1 sequence (P23141 18-567)
# What was measured:
# recombinant human CES1 [1] = biological target: T1, recombinant human CES1; experiment: Off-target test: 2AG hydrolysis by recombinant human CES1 with NAM; type: biochemical; details: NAM 50 μM, 2AG 25 μM, 10 min pre-incubation
# recombinant human CES1 [2] = biological target: T1, recombinant human CES1; experiment: Hydrolysis of 2AG and PG-Gs by recombinant CES1; type: biochemical; details: for Km / kcat: human CES1, average ± SE of 2-4 independent experiments
# recombinant human CES2 = biological target: T2, recombinant human CES2; experiment: Hydrolysis of 2AG and PG-Gs by recombinant CES2; type: biochemical; details: for Km / kcat: human CES2, average ± SE of 2-4 independent experiments
# recombinant human MAGL [3] = biological target: T3, recombinant human MAGL; type: biochemical; details: substrate 25 μM, 15 min, recombinant human enzymes
# How it was run: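 Purified recombinant human enzymes were compared; CES1 was expressed in baculovirus-infected Spodoptera frugiperda cells.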
# [4] = test system: CES1-depleted THP1 monocyte lysates; experiment: PG-G and 2AG hydrolysis by CES1-immunodepleted THP1 monocyte lysates; type: biochemical, human; details: 25 μM PG-G or 10 μM 2AG, 30 min; versus preimmune IgG control
# How it was run: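 THP1 monocyte lysate was solubilised in 50 mM Tris-HCl (pH 7.4) with 0.5% w/v Brij (1 h, 4°C). It was then incubated overnight with anti-CES1 or preimmune IgG plus protein A-agarose, and depletion was checked by western blot. Substrate (25 μM PG-G or 10 μM 2AG) in the same buffer was preheated 5 min at 37°C, then started with 10-30 μg supernatant lysate; 2AG ran 30 min. Reactions were run in duplicate or triplicate across ≥2 IP experiments, compared by Student's t-test.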
# intact THP1 monocytes = type: cell-based, human; details: PO 1 μM, 30 min; substrate 25 μM, 60 min
# THP1 macrophages [5] = experiment: In situ formation of PG-Gs by LPS-primed THP1 macrophages given exogenous 2AG; type: cell-based, human
# THP1 macrophages [6] = experiment: PG-G and 2AG levels in LPS-primed THP1 macrophages stimulated with ionomycin; type: cell-based, human; details: oxon 1 μM, ionomycin 5 μM
# THP1 foam cells = experiment: Endogenous 2AG produced by cholesterol-loaded THP1 macrophages; type: cell-based, human; details: 24 h
# [7] = test system: lipid glyceryl ester hydrolase activities of THP1 monocyte lysates
# [8] = biological target: T4, native CES1 in THP1 lysates; experiment: Activity-based protein profiling with FP-biotin in THP1 lysate: CES1; type: biochemical
# How it was run: (§1)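 THP1 monocyte lysate (1 mg/ml protein in 50 mM Tris-HCl, pH 7.4) was labelled with 2 μM FP-biotin for 1 h at room temperature. Irreversible inhibitors were preincubated for 30 min (37°C) before the probe. For the reversible inhibitor, lysate received inhibitor, then 0.2 μM FP-biotin for 7.5 min, short of full labelling. Reactions were stopped in reducing SDS loading buffer (95°C, 5 min), run on SDS-PAGE and blotted with avidin-HRP.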
# [9] = test system: 31-32kDa enzyme in THP1 lysates; experiment: Activity-based protein profiling with FP-biotin in THP1 lysate: 31-32kDa enzyme; type: biochemical, human
# How it was run: as §1
# recombinant human MAGL [10] = biological target: T3, recombinant human MAGL; experiment: Off-target test: 2AG hydrolysis by recombinant human MAGL with S-3030; type: biochemical; details: S-3030 50 μM, 2AG 25 μM, 10 min pre-incubation
# recombinant human CES1 [11] = biological target: T1, recombinant human CES1; experiment: Recombinant human CES1 activity using pNPV as substrate; type: biochemical; details: data not shown
# [12] = substrate: CCCCC/C=C\C/C=C\C/C=C\C/C=C\CCCC(=O)OC(CO)CO; experiment: Hydrolysis of 2AG and PG-Gs by recombinant CES2; type: biochemical; details: other: human CES2; average ± SE of 2-4 independent experiments; pH 7.4; 37.0 °C
# [13] = substrate: CCCCC/C=C\C/C=C\C/C=C\C/C=C\CCCC(=O)OC(CO)CO; experiment: Hydrolysis of 2AG and PG-Gs by recombinant CES1; type: biochemical; details: other: human CES1; average ± SE of 2-4 independent experiments; pH 7.4; 37.0 °C
# [14] = 1 μM PO 30 min prior to 10 μM 2AG, LPS-pretreated THP1 macrophages
# [15] = maximal inhibition using 100 μM S-3030
molecule,measurement,setting,value
"CCCCC/C=C\C/C=C\C/C=C\C/C=C\CCCC(=O)N1C(=O)C=CC1=O [NAM, N-arachidonoyl maleimide]",inhibition of recombinant CES1 activity toward 2AG,recombinant human CES1 [1],inhibits
prostaglandin E2 glyceryl ester [PGE2-G],Km,recombinant human CES1 [2],250 ± 60 µM
same,kcat,recombinant human CES1 [2],90 ± 16^b min^−1
same,Km,recombinant human CES2,705 ± 380 µM
same,kcat,recombinant human CES2,150 ± 81 min⁻¹
same,hydrolysis rate by MAGL relative to CES1,recombinant human MAGL [3],2 fold
same,reduction of hydrolysis activity of CES1-depleted lysate,[4],80%
"CCOP(=O)(OCC)Oc1ccc([N+](=O)[O-])cc1 [PO, paraoxon]","inhibition of hydrolysis of exogenous 2AG, PGE2-G, or PGF2α-G by intact THP1 monocytes",intact THP1 monocytes,~ 50%
same,increase in PGE2-G levels,THP1 macrophages [5]; [14],2 fold
same,increase in PGF2α-G levels,THP1 macrophages [5]; [14],4 fold
same,"PGF2α-G, PGE2-G, and 2AG levels compared to vehicle-treated cells following ionomycin stimulation",THP1 macrophages [6],did not significantly elevate
same,amount of 2AG in culture medium relative to control group,THP1 foam cells; oxon 1 μM,3.1 fold
same,amount of 2AG in culture medium relative to control group,THP1 foam cells; oxon 10 μM,3.5 fold
same,inhibition of PGE2-G hydrolysis activity in THP1 cell lysate,[7]; oxon 1 μM,near complete inhibition
same,inhibition of hydrolysis of exogenous 2AG in THP1 lysate,"[7]; oxon 1 μM, 2AG 10 μM",35%
same,inhibition of 2AG hydrolysis activity in THP1 lysate,[7]; oxon 10 μM,did not further enhance inhibition
same,knock down of 2AG hydrolysis activity in THP1 monocyte lysate,[7]; oxon 500 μM,55%
"O=C1C(=O)c2sccc2-c2ccsc21 [S-3030, thieno[3,2-e][1]benzothiophene-4,5-dione]",IC50,[8],~23 µM
same,inhibition of the 31-32kDa enzyme (FP-biotin band intensity),"[9]; S-3030 0-100 μM, FP-biotin 0.2 μM, 7.5 min",not reduced
same,inhibition of recombinant human MAGL activity,recombinant human MAGL [10],did not inhibit; also recorded: does not inhibit
same,inhibition of 2AG hydrolysis in THP1 monocyte lysate,[7]; [15],55% and 50%
same,inhibition of PGE2-G hydrolysis in THP1 monocyte lysate,[7]; [15],97% and > 95%
same,inhibition of PGF2α-G hydrolysis in THP1 monocyte lysate,[7]; [15],80%
"CCCCC/C=C\C/C=C\C/C=C\C/C=C\CCCC(=O)NCCO [AEA, arachidonoyl ethanolamide]",hydrolysis of AEA by recombinant CES1,recombinant human CES1 [2]; amide-containing substrate,neither enzyme could hydrolyze
same,hydrolysis of AEA by recombinant CES2,recombinant human CES2; amide-containing substrate,neither enzyme could hydrolyze
COc1ccc2c(c1)c(CC(=O)O)c(C)n2C(=O)c1ccc(Cl)cc1 [indomethacin],formation of PG-Gs by THP1 macrophages,THP1 macrophages [5]; indomethacin 3 μM added along with CPO prior to 2AG,blocked formation of PG-Gs
prostaglandin F2α glyceryl ester [PGF2α-G],Km,recombinant human CES1 [2],93 ± 43 µM
same,kcat,recombinant human CES1 [2],"29 ± 3.5^a,b min^−1"
same,hydrolysis relative to PGE2-G using CES2 (judged by kcat/Km),recombinant human CES2,6.5 fold
same,hydrolysis by CES2 relative to CES1,recombinant human CES2; Table 1,three times faster
same,Km,recombinant human CES2,35 ± 4.1 µM
same,kcat,recombinant human CES2,49 ± 5.4^a min^−1
same,hydrolysis rate by MAGL relative to CES1,recombinant human MAGL [3],4 fold
same,reduction of hydrolysis activity of CES1-depleted lysate,[4],50%
"CCCCC/C=C\C/C=C\C/C=C\C/C=C\CCCC(=O)OC(CO)CO [2AG, 2-arachidonoylglycerol]",kcat,recombinant human CES1 [2],59 min⁻¹
same,kcat,recombinant human CES2,43 min⁻¹
same,reduction of hydrolysis activity of CES1-depleted lysate,[4],64%
same,control THP1 lysate hydrolysis activity,"[7]; 25 μM substrate, no inhibitor",2.5 nmol product/min/mg protein
O=C(Oc1ccc([N+](=O)[O-])cc1)N1CCC(C(O)(c2ccc3c(c2)OCO3)c2ccc3c(c2)OCO3)CC1 [JZL184],inhibition of CES1 in THP1 cell lysate (FP-biotin activity blot),[8]; JZL184 as low as 0.1 μM,completely inhibit
same,inhibition of the 31-32kDa enzyme (FP-biotin activity probe),"[9]; concentrations as high as 100 μM, 30 min",not inhibited
same,inhibition of recombinant human CES1 activity using pNPV as substrate,recombinant human CES1 [11],potently inhibit
same,reduction of PGF2α-G hydrolytic activity in THP1 monocyte lysate,[7]; maximal reduction by JZL184,80%
CN(Cc1cccc(-c2ccncc2)c1)C(=O)Oc1ccc(-c2ccc(C(N)=O)cc2)cc1 [WWL70],inhibition of 2AG hydrolytic activity in THP1 cell lysate,[7]; specific ABHD6 inhibitor,did not inhibit; also recorded: does not inhibit
B1,Km,[12],46 ± 13 µM
same,kcat,[12],0.717 ± 0.0667 s⁻¹
B2,Km,[13],49 ± 11 µM
same,kcat,[13],0.983 ± 0.0667 s⁻¹
